Test results from PubChem BioAssay AID623977 (Vanderbilt High Throughput Screening Facility, 2012).

Biological target: G protein-activated inward rectifier potassium channel 2 (Homo sapiens) + G protein-activated inward rectifier potassium channel 1 (Homo sapiens) (UniProt P48051+P48549)
Assay: activation of GIRK1/2 current, electrophysiology – HEK-293 hGIRK1/2, whole-cell voltage clamp, Ba2+-sensitive current, orthogonal assay for GIRK activator project, confirmation (AID 623977)
Conditions: HEK-293 hGIRK1/2, whole-cell patch clamp current
In short: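 Assay system: HEK-293 cells stably expressing human GIRK1/2 channels; Buffer or medium: 20 mM K+ bath, pH 7.4, KCl pipette solution; Dosing: test compound diluted in 20 mM K+ bath solution; Timing: recordings 24–72 h post-plating; Signal: whole-cell patch clamp, -70 mV.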

G protein-activated inward rectifier potassium channel 2 (Homo sapiens) + G protein-activated inward rectifier potassium channel 1 (Homo sapiens), sequence (P48051 whole entry, looked up): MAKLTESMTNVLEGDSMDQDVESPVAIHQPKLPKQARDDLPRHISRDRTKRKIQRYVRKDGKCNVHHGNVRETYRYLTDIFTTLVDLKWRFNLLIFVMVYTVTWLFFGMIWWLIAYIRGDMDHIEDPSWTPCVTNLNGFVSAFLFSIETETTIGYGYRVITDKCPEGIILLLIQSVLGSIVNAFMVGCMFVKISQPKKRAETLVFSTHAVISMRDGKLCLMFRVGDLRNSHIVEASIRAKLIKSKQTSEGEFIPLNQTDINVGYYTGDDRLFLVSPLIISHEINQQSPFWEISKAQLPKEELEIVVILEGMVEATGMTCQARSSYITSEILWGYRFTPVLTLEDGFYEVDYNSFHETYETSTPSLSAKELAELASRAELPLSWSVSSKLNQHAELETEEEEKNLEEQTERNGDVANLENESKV
G protein-activated inward rectifier potassium channel 2 (Homo sapiens) + G protein-activated inward rectifier potassium channel 1 (Homo sapiens), sequence (P48549 whole entry, looked up): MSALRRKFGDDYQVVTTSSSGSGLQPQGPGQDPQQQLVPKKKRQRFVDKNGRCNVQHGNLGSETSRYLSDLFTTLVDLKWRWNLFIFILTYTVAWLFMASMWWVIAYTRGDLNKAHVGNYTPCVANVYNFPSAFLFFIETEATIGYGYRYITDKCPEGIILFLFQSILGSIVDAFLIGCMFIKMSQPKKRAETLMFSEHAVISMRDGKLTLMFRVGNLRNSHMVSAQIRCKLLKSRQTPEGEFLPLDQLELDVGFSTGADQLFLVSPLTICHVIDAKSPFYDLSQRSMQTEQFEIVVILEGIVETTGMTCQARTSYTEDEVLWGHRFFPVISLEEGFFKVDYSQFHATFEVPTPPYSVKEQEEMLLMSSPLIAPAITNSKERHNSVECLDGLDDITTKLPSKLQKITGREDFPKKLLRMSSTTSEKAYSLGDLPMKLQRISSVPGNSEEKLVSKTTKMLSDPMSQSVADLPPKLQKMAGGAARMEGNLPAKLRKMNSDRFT

- EC50: 54.1 nM
SMILES: Cc1cc(NC(=O)Nc2ccc(F)c(F)c2)n(-c2ccccc2)n1
